The values that follow come from ChEMBL document CHEMBL1148398, “Design, synthesis, and biological evaluation of thio-containing compounds with serum HDL-cholesterol-elevating properties” (2004).

Each structure is given as a SMILES string.

In experiment [1] the test system is Rattus norvegicus. The experiment is described as follows: Effect of compound on low-density lipoprotein cholesterol levels in 6th group of normal chow-fed male rats after a dose of 50 mg/kg/day. Type of experiment: functional, organism-based. The essentials:
(§1)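 Male Sprague–Dawley CD rats, 60–80 g, on standard chow with reverse 12 h light/dark cycle. One oral gavage dose daily for 4 days, suspended in 1.3% Tween 80 and 0.25% CMC. Fasted overnight; sacrificed 24 h after the last dose. Serum TC on clinical analyzer, lipoproteins by FPLC with cholesterol per fraction, T4 on analyzer. Mean ± SEM, six rats per group.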

The test system of experiment [2] is Cricetinae gen. sp. In words: Effect of compound on aspartate aminotransferase (AST) levels in 4th group of cholesterol-fed male hamsters at 100 mg/kg/day after 14 days of treatment. The conditions noted are these: Mesocricetus auratus.
For experiment [3], the system named is Cricetinae gen. sp. In words: Percent change in very low-density lipoprotein cholesterol following oral administration of compound in hypercholesterolemic hamsters at 100 mg/kg/day for 14 days. Type of experiment: functional. Summed up:
(§2)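 Male Syrian Golden hamsters pre-fed chow plus 0.25% cholesterol for 2 weeks and kept on it. Dosed 100 mg/kg/day by oral gavage in 2% Tween 80/saline for 14 days. Serum total cholesterol and glycerol-blanked triglycerides read enzymatically; lipoproteins separated by FPLC with cholesterol measured in each fraction. % change versus vehicle controls; six per group, p < 0.05.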

Experiment [4] relates to Cricetinae gen. sp. The experiment is described as follows: Effect of compound on triglycerides level in 4th group of cholesterol-fed male hamsters at 100 mg/kg/day after 14 days of treatment. As to conditions: Mesocricetus auratus.
In experiment [5] the test system is Rattus norvegicus. The experiment is described as follows: Effect of compound on relative liver weight in 6th group of normal chow-fed male rats after a dose of 50 mg/kg/day. Type of experiment: functional. Summed up: (§3)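 Chow-fed male Sprague–Dawley CD rats, 60–80 g, dosed by oral gavage once daily for 4 days in 1.3% Tween 80/0.25% CMC. Fasted overnight and sacrificed 24 h after the last dose. Liver weight expressed as % of body weight at termination. Six per group, mean ± SEM.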

The nature of experiment [6]: Effect on serum lipids in 2nd group of cholesterol-fed male hamsters at 10 mg/kg/day after 14 days of treatment was evaluated as ratio of total cholesterol levels to high-density lipoprotein cholesterol levels. Type of experiment: functional. The essentials: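 Male Syrian Golden hamsters on chow plus 0.25% cholesterol, 2 weeks before and during dosing. Oral gavage for 14 days in 2% Tween 80/saline. Fasted 4 h before sacrifice. Serum total cholesterol measured enzymatically; HDL-C from cholesterol in FPLC lipoprotein fractions; TC/HDL-C ratio calculated. Six per group, mean ± SEM.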

Experiment [7] concerns Cricetinae gen. sp. The experiment is described as follows: Effect of compound on lactic dehydrogenase (LDH) levels in 3rd group of cholesterol-fed male hamsters at 30 mg/kg/day after 14 days of treatment. The conditions noted are these: Mesocricetus auratus.
Experiment [8] concerns Cricetinae gen. sp. In words: Effect of compound on liver weight in 1st group of cholesterol-fed male hamsters at 3 mg/kg/day after 14 days of treatment. Type of experiment: functional. Summed up:
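Male Syrian Golden hamsters, 90–100 g, fed chow plus 0.25% cholesterol for 2 weeks before and throughout dosing. Compound suspended in 2% Tween 80 in saline, given by oral gavage for 14 days; vehicle controls. Fasted 4 h, last dose 2 h before sacrifice, then weighed and blood and liver collected. Liver enzymes read on a clinical analyzer. Six per group, mean ± SEM.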

Experiment [9] relates to Rattus norvegicus. The experiment is described as follows: Effect of compound on liver weight in 5th group of normal chow-fed male rats after a dose of 20 mg/kg/day. Type of experiment: functional. The essentials: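 Male Sprague–Dawley CD rats, 60–80 g, on chow with a reverse 12 h light/dark cycle. Given one oral gavage dose daily for 4 days, suspended in 1.3% Tween 80/0.25% CMC. Fasted overnight and sacrificed 24 h after the last dose for blood and liver. Serum liver enzymes read on a clinical analyzer. Six per group, mean ± SEM.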

The nature of experiment [10]: Effect on serum lipids in 1st group of normal chow-fed male rats after a dose of 1 mg/kg/day was evaluated as ratio of total plasma cholesterol levels to high-density lipoprotein cholesterol levels. Type of experiment: functional. The essentials:
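Male Sprague–Dawley CD rats, 60–80 g, chow-fed, dosed by oral gavage daily for 4 days in 1.3% Tween 80/0.25% CMC. Fasted overnight, bled 24 h after the last dose. Serum total cholesterol by enzymatic reagent; HDL-C from cholesterol in FPLC fractions; TPC/HDL-C ratio calculated. Six per group, mean ± SEM.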

The subject of experiment [11] is Rattus norvegicus. The experiment is described as follows: Effect of compound on alanine aminotransferase (ALT) levels in 1st group of normal chow-fed male rats after a dose of 1 mg/kg/day. Type of experiment: functional, organism-based. Summed up: (§4)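 Male Sprague–Dawley CD rats (60–80 g) on standard chow under a reversed 12 h light/dark cycle. Compound was suspended in 1.3% Tween 80/0.25% CMC and given as a single daily oral gavage dose for 4 days. Rats were fasted overnight and killed 24 h after the last dose. Serum ALT, AST, ALKP and LDH were read on a clinical analyzer. Weight gain was start versus end weight. Mean ± SEM, n = 6.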

In experiment [12] the test system is Rattus norvegicus. The experiment is described as follows: Effect of compound on thyroxine levels in 1st group of normal chow-fed male rats after a dose of 1 mg/kg/day. Type of experiment: functional, organism-based. The essentials:
as §1

Experiment [13] has as its system Cricetinae gen. sp. The experiment is described as follows: Effect of compound on low-density lipoprotein cholesterol levels in 3rd group of cholesterol-fed male hamsters at 30 mg/kg/day after 14 days of treatment. As to conditions: Mesocricetus auratus.
Experiment [14] has as its system Rattus norvegicus. The experiment is described as follows: Effect of compound on alkaline phosphatase (ALKP) levels in 6th group of normal chow-fed male rats after a dose of 50 mg/kg/day. Type of experiment: functional, organism-based. The essentials: as §4
Experiment [15] deals with Cricetinae gen. sp. In words: Effect of compound on alkaline phosphatase (ALKP) levels in 3rd group of cholesterol-fed male hamsters at 30 mg/kg/day after 14 days of treatment. As to conditions: Mesocricetus auratus.
Experiment [16] relates to Cricetinae gen. sp. In words: Effect of compound on lactic dehydrogenase (LDH) levels in 1st group of cholesterol-fed male hamsters at 3 mg/kg/day after 14 days of treatment. The conditions noted are these: Mesocricetus auratus.
For experiment [17], the system named is Rattus norvegicus. The experiment is described as follows: Effect of compound on relative liver weight in 1st group of normal chow-fed male rats after a dose of 1 mg/kg/day. Type of experiment: functional. The essentials:
as §3

The test system of experiment [18] is Cricetinae gen. sp. In words: Percent change in total plasma cholesterol following oral administration of compound in hypercholesterolemic hamsters at 100 mg/kg/day for 14 days. Type of experiment: functional. The essentials: as §2
The subject of experiment [19] is Cricetinae gen. sp. In words: Effect of compound on low-density lipoprotein cholesterol levels in 4th group of cholesterol-fed male hamsters at 100 mg/kg/day after 14 days of treatment. The conditions noted are these: Mesocricetus auratus.
In experiment [20] the test system is Rattus norvegicus. In words: Effect of compound on alkaline phosphatase (ALKP) levels in 2nd group of normal chow-fed male rats after a dose of 2 mg/kg/day. Type of experiment: functional, organism-based. The essentials: as §4
Experiment [21] has as its system Rattus norvegicus. In words: Effect of compound on total plasma cholesterol levels in 4th group of normal chow-fed male rats after a dose of 10 mg/kg/day. Type of experiment: functional, organism-based. The essentials: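 Male Sprague–Dawley CD rats (60–80 g) on Purina 5001 chow with a reverse 12 h light/dark cycle. Dosed once daily by oral gavage for 4 days, suspended in 1.3% Tween 80 / 0.25% CMC. Fasted overnight and bled 24 h after the last dose. Serum TC and glycerol-blanked TG measured enzymatically; VLDL-C by FPLC fractionation with cholesterol assay. n=6, mean ± SEM.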

In experiment [22] the test system is Cricetinae gen. sp. The experiment is described as follows: Effect of compound on very low-density lipoprotein cholesterol levels in 1st group of cholesterol-fed male hamsters at 3 mg/kg/day after 14 days of treatment. The conditions noted are these: Mesocricetus auratus.

In the case of `CCN1CC(=O)N(c2cc(Cl)ccc2C)C1=S`, the Serum level amounted to 7.1 mg/dL in the experiment on Rattus norvegicus [1]; 342 mg/dL in the experiment on Cricetinae gen. sp. [4]; 3.65 µg/dL in the experiment with Rattus norvegicus [12]; 125 mg/dL in the experiment with Cricetinae gen. sp. [13]; 102 mg/dL in the experiment with Cricetinae gen. sp. [19]; 85 mg/dL with Rattus norvegicus [21]. The same compound had a Serum level in the experiment on Cricetinae gen. sp. [22] of 115 mg/dL. For the same compound, the Level is 424 U l-1 in the experiment with Cricetinae gen. sp. [2]; 823 U l-1 in the experiment with Cricetinae gen. sp. [7]; 61 U l-1 with Rattus norvegicus [11]; 330 U l-1 in the experiment on Rattus norvegicus [14]; 136 U l-1 in the experiment on Cricetinae gen. sp. [15]; 1230 U l-1 in the experiment with Cricetinae gen. sp. [16]. The same compound had a Level in the experiment on Rattus norvegicus [20] of 373 U l-1. The Change is on record as -33.4% with Cricetinae gen. sp. [3] and -3.3% in the experiment on Cricetinae gen. sp. [18]. The results for the Relative liver weight with Rattus norvegicus [5] and in the experiment on Rattus norvegicus [17] were 4% and 4.3%, respectively. The results for the Ratio in experiment [6] and in experiment [10] were 2.85 and 1.45, respectively. The Liver weight in the experiment on Cricetinae gen. sp. [8] is on record as 9.58 g; in the experiment with Rattus norvegicus [9], 8.2 g.
